Hits are enriched below; roughly 2.1% of the tested compounds scored in any of these assays.
MLL AF4-AF9 inh: inhibitors of AF4 peptide binding to AF9, primary screen, biochemical, AlphaScreen, biotin-AF4 peptide, FLAG-AF9, single point; Protein AF-9 (Homo sapiens), P42568; inhibition, % at 10 µM; 350,000 tested, 0.47% active;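 active = every replicate reaching a set inhibition limit, whatever the replicate mean, cut at about 25% in these data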;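 note: 0% = plate neutral control median and 100% = total signal loss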
Target sequence (P42568 whole entry, looked up): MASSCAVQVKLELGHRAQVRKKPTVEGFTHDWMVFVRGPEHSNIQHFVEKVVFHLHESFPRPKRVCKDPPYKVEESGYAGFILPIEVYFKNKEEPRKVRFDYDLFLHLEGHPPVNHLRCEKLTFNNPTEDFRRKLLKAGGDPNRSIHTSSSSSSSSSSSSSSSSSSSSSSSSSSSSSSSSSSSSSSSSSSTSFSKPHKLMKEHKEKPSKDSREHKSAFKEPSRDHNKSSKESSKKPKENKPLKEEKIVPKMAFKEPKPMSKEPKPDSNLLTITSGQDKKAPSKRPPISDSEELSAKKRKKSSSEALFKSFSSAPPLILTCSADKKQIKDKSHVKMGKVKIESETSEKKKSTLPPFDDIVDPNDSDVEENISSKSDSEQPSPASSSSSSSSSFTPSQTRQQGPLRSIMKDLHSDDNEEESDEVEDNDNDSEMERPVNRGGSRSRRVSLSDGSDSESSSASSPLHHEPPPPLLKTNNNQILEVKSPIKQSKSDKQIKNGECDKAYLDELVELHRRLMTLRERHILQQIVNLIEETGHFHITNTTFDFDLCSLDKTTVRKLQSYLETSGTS
PAX8 inh HTS: inhibitors of PAX8-driven TPO luciferase reporter, primary screen, RMG-I cells, single concentration; SteadyGlo, 24 h; 360,000 tested, 1.2% active; inhibition, % at 12.6 µM;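 active = mean replicate inhibition at least 60% with every replicate also reaching 60%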;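 note: luciferase light reporting Pax8 driven TPO promoter activity; plate controls were median of neutral control wells for no effect and mitoxantrone controls for full effect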
EWS-Fli inh: EWS/Fli-driven NR0B1 reporter inhibitors, primary screen, A673 cells, NR0B1 luciferase, luminescence, MLPCN library. viability-normalised. inhibition, % at 12.6 µM. AID 651661, 2012. 350,000 tested, 0.67% active;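 active = mean inhibition of at least 50% after viability correction, with every replicate also passing that limit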;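 note: firefly luciferase signal divided by Alamar Blue viability fluorescence both relative to DMSO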
PGC1a acetyl inh: inhibitors of PGC1a acetylation signal, primary screen, cell-based, U2OS, AlphaScreen, inhibitor mode; AlphaScreen anti-acetyl-lysine; with virally co-expressed GCN5 acetyltransferase; inhibition, % at 15.6 µM; 350,000 tested, 0.17% active; AID 651687, 2012;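 active = every replicate shows inhibition of at least 40%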;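 note: 0% = neutral control wells and 100% = positive control wells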
GSIS activator: GLuc luminescence reporter in INS-1E cells, primary screen for activators of glucose-dependent secretion of insulin; INS-1E GLuc reporter insulin secretion, 2-3 h; activation, % at 16.6 µM; 370,000 tested, 0.61% active;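 active = lowest replicate activation of at least 40%, so every replicate reaches that level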;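 note: 0% = median of neutral control wells and 100% = median of IBMX positive control wells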
XiGFP reactiv: activators of inactive X chromosome reactivation, primary screen, imaging, XiGFP fibroblasts, GFP high-content imaging, set 2; XiGFP mouse fibroblasts, % GFP-positive cells imaging, 3 d; cells co-treated with 5-aza-dC sensitizer; scaled so ellipticine positive control = 100%; activation, % at 7.58 µM; 360,000 tested, 0.055% active; AID 743238, 2013;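 active = mean normalized replicate activation at least 10% and every replicate at or above 10%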;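 note: 0% = median of on-plate neutral control wells and 100% = ellipticine 6 µM median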
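Schedule: 3 d treatment, 15 min room-temperature fixation; system: 68-5-11 XiGFP fibroblast line; buffer or medium: DMEM plus 5-aza-dC sensitizer; control set: ellipticine 6 µM positive control; compound: one concentration, pinned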
The depositor's hits bear a star; · = no result shown; ! = not confirmed by another sample.

SMILES	MLL AF4-AF9 inh	PAX8 inh HTS	EWS-Fli inh	PGC1a acetyl inh	GSIS activator	XiGFP reactiv
Cc1ccc(S(=O)(=O)N(C)C[C@@H]2Oc3ccc(NS(=O)(=O)c4cccs4)cc3CC(=O)N([C@H](C)CO)C[C@H]2C)cc1	0	-22	-1	2	2	-1
C[C@@H]1CCCCO[C@H](CN(C)C(=O)Cc2ccccc2)[C@H](C)CN([C@@H](C)CO)C(=O)c2cc(NC(=O)Nc3ccc(C(F)(F)F)cc3)ccc2O1	1	79*	-11	·	1	0
COc1ccc(S(=O)(=O)N2CCCCN3[C@H](CO)[C@H](c4ccc(C5=CCCCC5)cc4)[C@H]3C2)cc1	1	65*	0	-19	·	·
Cc1cccc(S(=O)(=O)N2C[C@@H]3N[C@H](C2)C3c2ccc(-c3ccccc3F)cc2)c1 (some centres undefined)	-1	21	-3	-44	81*!	0
COCC(=O)Nc1ccc2c(c1)OC[C@H](C)N(Cc1ccccc1)C[C@@H](C)[C@@H](OC)CN(C)C2=O	4	·	3	-9	-10	0
C[C@H](NC(=O)[C@H]1[C@H](CO)[C@H]2Cn3c(ccc(-c4cccc(F)c4)c3=O)[C@H]2N1C)c1ccccc1	-2	2	3	·	-7	0
CCCCOc1ccc(C(=O)CCN2CCOCC2)cc1	0	69*	-9	0	-11	0
CCCC#Cc1ccc2c(c1)O[C@H](CN(C)Cc1ccncc1)[C@@H](C)CN([C@H](C)CO)S2(=O)=O	5	·	19	-11	1	0
CCCNC(=O)N1CC2(CCN(S(=O)(=O)c3ccc(OC)cc3)CC2)c2c(n(C)c3cc(OC)ccc23)[C@@H]1CO	1	·	2	·	10	0
CNCc1ccccc1Sc1ccc(O)c(O)c1	1	76*	-4	·	-24	0
C[C@@H]1CN([C@@H](C)CO)C(=O)c2cc(NC(=O)CCN3CCOCC3)ccc2O[C@H]1CN(C)C(=O)Nc1cccc2ccccc12	3	13	9	4	-5	0
Cc1ccc(NC(=O)c2oc3ccc(S(=O)(=O)N4CCOCC4)cc3c2C)cc1C	·	·	·	-3	79*	·
CCN(CC)C(=O)Cn1c(=O)oc2ccccc21	-2	1	2	·	42*	0
CC(C)CC#Cc1ccc2c(c1)O[C@H](CN(C)C(=O)Cc1ccccc1)[C@H](C)CN([C@H](C)CO)S2(=O)=O	-5	·	9	-52	-7	-1
C[C@@H](O)C#Cc1cnc2c(c1)C(=O)N([C@@H](C)CO)C[C@H](C)[C@H](CN(C)C(=O)CN1CCOCC1)O2	-3	-10	-18	-2	30	1
O=C(NCCN1CCCCC1)Nc1ccc(F)c(Cl)c1	·	·	·	-1	·	·
C[C@@H]1CN([C@H](C)CO)C(=O)c2cccc(NC(=O)c3ccncc3)c2O[C@@H]1CN(C)Cc1ccc(Oc2ccccc2)cc1	25*	-5	-2	6	-21	0
CCCCCCCCOC(=O)c1c(CSC(=N)N)n(C)c2cc(Br)c(OC(C)=O)cc12	6	33	50	12	269*	0
COc1ccc2oc(C(=O)OCC(=O)NCCc3ccccc3)c(C)c2c1	-16	3	-6	·	1	0
O=C(C[C@@H]1CC[C@H]2[C@@H](COC[C@H](O)CN2Cc2ccc(Oc3ccccc3)cc2)O1)N1CCN(c2ccccc2)CC1	16	64*	28	-7	-8	0
C[C@@H]1CN([C@@H](C)CO)C(=O)c2cc(NS(=O)(=O)c3cn(C)cn3)ccc2O[C@@H]1CN(C)S(=O)(=O)c1cccs1	-2	·	10	7	17	0
COC(=O)c1cc(C)nc2c1C(=O)C(=O)C=C2N1CCOCC1	-3	106*	73*	·	8	1
Cc1cccc(N2CCN(C(=O)c3ccc(N4CCCC4=O)cc3)CC2C)c1 (centres undefined)	·	9	·	6	·	·
COc1ccc(NC(=O)Nc2ccc3c(c2)C(=O)N([C@@H](C)CO)C[C@@H](C)[C@H](CN(C)S(=O)(=O)c2cn(C)cn2)OCCCC[C@@H](C)O3)cc1	·	0	-14	7	-7	0
C[C@H](CO)N1C[C@H](C)[C@@H](CN(C)Cc2ccccn2)Oc2cc(-c3ccc(C#N)cc3)ccc2S1(=O)=O	·	21	-9	8	-5	0
C[C@H](O)C#Cc1ccc2c(c1)O[C@H](CN(C)Cc1ccc(-c3ccccc3)cc1)[C@@H](C)CN([C@@H](C)CO)S2(=O)=O	1	109*	9	11	-5	-1

Source: PubChem
